In the library only some 2.7% were active in any assay of this set; here they are far more common.
OXTR potentiator – human OXTR potentiation; P30559; CHO-OTR cells, Fluo-8 calcium fluorescence, potentiator mode; 0% = oxytocin EC15, 100% = EC100; activation, % at 3 µM; 0.061% of 320,000 active;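 active = activation above that plate's cutoff, the mean activation of tested compounds plus 3 SD, cut at about 6.6% in these data, passing the limit was not always enough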
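Material: CHO-OTR cells, human receptor; compound dosing: single dose, 3.0 µM nominal final compound concentration; schedule: 6 min compound pre-incubation at room temperature, 100 s kinetic read; measured by: kinetic Fluo-8 calcium fluorescence; read-out basis: % activation vs EC15 and EC100 oxytocin; controls: EC15 oxytocin alone as 0%, 75 nM oxytocin as 100%; replicates: singlicate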
V1aR counter – activates human V1a receptor in oxytocin agonist counter-screen. CHO-V1R cells, Fluo-8 calcium fluorescence, agonist mode; 0% DMSO, 100% 3 nM vasopressin. activation, % at 3 µM. AID 2797. 0.25% of 320,000 active. P37288;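 active = activation above the mean activation of all tested compounds plus 3 SD, per screening run, cut at about 20% in these data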;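 also: signal is peak over basal fluorescence ratio across a 100 second FLIPR read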
Target sequence (P37288 whole entry, looked up): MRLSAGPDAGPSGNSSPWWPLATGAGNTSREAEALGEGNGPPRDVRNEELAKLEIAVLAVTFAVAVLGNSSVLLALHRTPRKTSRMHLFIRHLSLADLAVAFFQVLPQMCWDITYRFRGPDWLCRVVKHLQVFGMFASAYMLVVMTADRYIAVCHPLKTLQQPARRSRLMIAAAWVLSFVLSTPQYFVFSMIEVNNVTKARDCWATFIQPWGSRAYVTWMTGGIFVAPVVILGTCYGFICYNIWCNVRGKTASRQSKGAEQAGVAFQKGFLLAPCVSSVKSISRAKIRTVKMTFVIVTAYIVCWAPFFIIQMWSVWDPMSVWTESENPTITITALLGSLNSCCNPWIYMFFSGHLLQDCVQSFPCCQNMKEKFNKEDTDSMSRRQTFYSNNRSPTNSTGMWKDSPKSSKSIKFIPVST
OX1R antag-1 – antagonists of human orexin 1 receptor (OX1R); O43613; OX1R-expressing cells, FRET antagonist read-out; inhibition, % at 6.6 µM; 1.8% of 330,000 active; AID 485270; in the data active = inhibition mostly above about 38%, no sharp cut-off; inactive = mostly below about 40%
CHO parental Ca – signal in parental CHO cells, OX1R antagonist counter-screen | AID 463079 | inhibition, % at 5.6 µM | parental CHO-K1, ATP-induced calcium, Fluo-8 fluorescence | 0.63% of 330,000 active;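 active = inhibition above that plate's mean sample inhibition plus 3 SD, cut at about 26% in these data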
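Material: parental CHO cells / Compound: single nominal dose of 5.6 µM per compound / Signal: Fluo-8 fluorescence / Replicates: singlicate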
OXTR agonist – agonists of human oxytocin receptor; activation, % at 3 µM; P30559; 0.32% of 320,000 active; CHO-OTR cells, Fluo-8 calcium fluorescence; normalized: DMSO 0%, oxytocin 100%;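 active = activation above the mean of all tested compounds plus 3 SD, cutoff set per screening run, cut at about 20% in these data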;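 also: peak over basal fluorescence ratio from a 100 s FLIPR kinetic read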
OX1R antag-2 – human HCRTR1 antagonism | inhibition, % at 5 µM | 0.43% of 330,000 active | CHO/OX1R cells, Fluo-8 calcium fluorescence, orexin A;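 active = inhibition above its plate's threshold, mean inhibition of all tested compounds on the plate plus 3 SD, cut at about 37% in these data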
Large screens that a line does not name were inactive.

O=C(c1cc2nc(-c3ccc(F)cc3)cc(C(F)(F)F)n2n1)N1CCCCC1c1cccnc1 (centres undefined)	CHO parental Ca 41.9
O=C1N(Cc2cccnc2)C[C@@H]2C[C@@H](c3cccc(OC4CCCC4)c3)N3CCC[C@@]123	none
Clc1ccc(CN2CCN(c3ncccn3)CC2)c(Cl)c1	none
CN(CC(=O)Nc1cccc(F)c1)CC(=O)Nc1cc(S(=O)(=O)N2CCOCC2)ccc1Cl	none
Cc1csc(=O)n1CC(=O)OCc1cccc2ccccc12	OX1R antag-1 46
CC(=O)Nc1ccc(S(=O)(=O)NCCC(=O)NCCCc2ccccc2)cc1	none
Cc1nc(-c2ccc(S(=O)(=O)NCc3cccnc3)s2)cs1	none
CSCCC(NS(=O)(=O)c1ccc(Cl)cc1)C(=O)OCc1c(Cl)cccc1Cl (centres undefined)	OX1R antag-1 66
COC(=O)/C=C1\SC(N2CCOCC2)=C(c2ccc(OC)cc2)C1=O	OX1R antag-1 70
O=C(C1CCN(S(=O)(=O)c2cccc3nsnc23)CC1)N1CCCCC1	OX1R antag-1 44
CCCn1c(=O)c(C(=O)NNC(=O)c2ccccc2[N+](=O)[O-])c(O)c2ccccc21	none
CCOCCCNC(=O)/C(C#N)=C/c1cc(OC)c(O)c([N+](=O)[O-])c1	OX1R antag-1 41.5
COc1ccc(OC)c(NC(=O)c2cc(-c3cc(Cl)ccc3O)n[nH]2)c1	OX1R antag-1 101.3, CHO parental Ca 35.1, OX1R antag-2 97.3
C/C1=C\CCC2C(/C=C(\C)CC1)OC(=O)C2CN1CCCCC1 (centres undefined)	none
CC(C)(C)c1cc[n+](C2=C([O-])c3ccccc3C(=O)/C2=N\S(=O)(=O)c2cccs2)cc1	OX1R antag-1 76.8
Cc1c(NC(=O)C(C)OC(=O)/C=C/c2ccc(OC(F)F)cc2)c(=O)n(-c2ccccc2)n1C (centres undefined)	none
CC(Cc1n[nH]c(=S)n1N)c1ccccc1 (centres undefined)	none
Cc1cc(OCC(O)CN(C)C(=O)C(C)Oc2ccccc2)ccc1Cl (centres undefined)	OX1R antag-1 48.0
N#Cc1ccsc1NC(=O)C1CCCN1S(=O)(=O)c1cccs1 (centres undefined)	OX1R antag-1 52.6
O=C(COc1cccc2ccccc12)Nc1cc(Cl)ccc1C(=O)O	OX1R antag-1 67
O=C(CC1SC(=O)N(Cc2cccc3ccccc23)C1=O)Nc1nccs1 (centres undefined)	OX1R antag-1 62.0
COc1ccc(C(=O)NC(=S)NNC(=O)c2ccccc2C)cc1	V1aR counter 60, OXTR agonist 58
Cn1cccc1C(=O)NC1CCCCC1	none
C=CCOc1c(CCC)cc(CCC)cc1C(N)=O	CHO parental Ca 94
COC(=O)C1=C(C)NC(=O)NC1c1ccc([N+](=O)[O-])o1 (centres undefined)	OX1R antag-1 76.6
NS(=O)(=O)c1ccc(NC(=O)C(Sc2ccccc2)c2ccccc2)cc1 (centres undefined)	none
O=C(N/N=C/c1ccc(-c2ccc(Br)cc2)o1)c1ccc2c(c1)OCO2	OX1R antag-1 36
O=C(CS(=O)(=O)c1ccc(F)cc1)Nc1nnc(-c2ccccc2Cl)o1	OX1R antag-1 45
CC(=O)Nc1nc(-c2ccc3c(c2)CCN3C(=O)C2CC2)c(C)s1	OX1R antag-1 48
COc1ccc(/C=C/C(=O)NC(=S)Nc2cc([N+](=O)[O-])ccc2O)cc1OC	OX1R antag-1 59.6
Cc1ccc(C)c(S(=O)(=O)/N=C2\C=C(NS(=O)(=O)c3ccccc3)C(=O)c3ccccc32)c1	none
C=CCn1c(O)c(N=Nc2ccccc2O)c2ccccc21	CHO parental Ca 66.5, OX1R antag-2 76.5
COCCn1c(SCC(=O)Nc2c(C)n(C)n(-c3ccccc3)c2=O)nnc1-c1ccncc1	none
Cn1cccc1C(=O)OCC(=O)NNC(=O)c1ccc([N+](=O)[O-])cc1	none
COc1ccc(S(=O)(=O)n2cccc2)cc1	none
CC(=O)c1ccc(NC(=O)CSc2nnc(Cn3cnc4ccccc43)o2)cc1	none
CCOc1ccc(CC(=O)Nc2sc(Cc3ccccc3)c(C)c2C(N)=O)cc1OCC	OX1R antag-1 56.8
CC(C)[C@H](NS(=O)(=O)c1ccccc1F)C(=O)NC1CCCCC1	OX1R antag-1 39
Cc1cccc(NC(=O)c2cc(-c3cc(C)ccc3O)n[nH]2)c1	none
CCOc1ccc(NC(=O)Nc2cc(OCC(F)(F)F)cc(OCC(F)(F)F)c2)cc1	none
Cc1cc(C(=O)N/N=C/c2cccc([N+](=O)[O-])c2O)n[nH]1	none
CC(=O)Nc1ccc(N2C(=O)c3cccc4c(O)ccc(c34)C2=O)cc1	V1aR counter 173.7, CHO parental Ca 58.3, OXTR agonist 172.4, OX1R antag-2 61.4
COC(=O)CSc1nc(-c2cccs2)ccc1C#N	OX1R antag-1 68.3
Cc1c(O)cc2c(c1O)C(=O)CC(c1ccccc1)O2 (centres undefined)	V1aR counter 48, CHO parental Ca 100, OXTR agonist 59, OX1R antag-2 105
CCN1C(=O)N/C(=C/c2ccc(Sc3ccc(C)cc3)o2)C1=O	CHO parental Ca 63.9, OX1R antag-2 61.1
COc1cccc(NC(=O)CN(C)C(=O)COc2ccccc2Cc2ccccc2)c1	none
OC(CNc1ccccc1)COc1ccc(OCC(O)CNc2ccccc2)cc1 (centres undefined)	CHO parental Ca 49.8
CC(=O)Nc1ccc(NC(=O)C(C)Sc2n[nH]c(-c3ccc(C)cc3)n2)cc1 (centres undefined)	none
Brc1cc2c(cc1/C=N/Nc1nc3ccccc3s1)OCO2	none
CCOc1ccc(NC(=O)CSc2nc(=O)n(CCCN3CCOCC3)c3c2CCC3)cc1	none
COc1cccc(C2c3[nH]c4ccccc4c3C[C@H]3C(=O)N(CCCO)CC(=O)N23)c1OC (some centres undefined)	none
CC1CCCN(S(=O)(=O)c2ccc(NC(=O)CN3C(=O)NC(C)(c4ccccc4)C3=O)cc2)C1 (centres undefined)	none
O=C(NC(Nc1nc2ccc([N+](=O)[O-])cc2s1)(C(F)(F)F)C(F)(F)F)c1cccnc1	OX1R antag-1 59
O=C(Nc1ccc(C(F)(F)F)cc1)C1=NN(C2CCS(=O)(=O)C2)C(=O)CC1 (centres undefined)	none
COc1ccc(C2=CC(=O)C[C@H](c3ccc(F)cc3)C2)c(OC)c1	none
O=C(NCc1cccc2ccsc12)c1cccs1	none
CCNC(=S)N1CCN(CCN2C(=O)c3cccc4cccc(c34)C2=O)CC1	none
N#CCCN(C(=O)COC(=O)COc1ccc(Cl)cc1)c1ccccc1	none
CCOc1ccc(Nc2nc(Cc3nnc(SCC(=O)c4ccc(C)c(C)c4)o3)cs2)cc1	CHO parental Ca 29.0
CCN(CCCNC(=O)CCc1nc(-c2ccc(OC)cc2)no1)c1cccc(C)c1	OX1R antag-1 55
O=C(COC(=O)c1cc(S(=O)(=O)N2CCCC2)ccc1O)Nc1ccccc1Br	none
O=C(COC(=O)c1cc(NS(=O)(=O)c2cccs2)ccc1O)Nc1ccccc1	OX1R antag-1 72.8
